From ChEMBL document CHEMBL4828723, “Synthesis and Biological Evaluation of Falcarinol-Type Analogues as Potential Calcium Channel Blockers” (J Nat Prod, 2021) come the findings set out here.

Molecules are shown by their SMILES. Activity calls are given as the source filed them. The rule behind the calls is not given here.

The test system of data set [1] is PC-12. Kind of data set: Neuroprotective activity against NaN3-induced cell injury in rat PC12 cells assessed as cell survival rate at 80 uM measured after 24 hrs by CCK-8 assay (reference value: 49.9 to 52%). The class given is functional. Particulars: read-out: Survival. For orientation: Formazan colour is commonly taken as a measure of viable cells.
The subject of data set [2] is PC-12. Kind of data set: Neuroprotective activity against NaN3-induced cell injury in rat PC12 cells assessed as cell survival rate at 100 uM measured after 24 hrs by CCK-8 assay (reference value: 49.9 to 52%). The format is functional. As to conditions: read-out: Survival.
Data set [3] has as its system PC-12. Kind of data set: Neuroprotective activity against NaN3-induced cell injury in rat PC12 cells assessed as cell survival rate at 10 uM measured after 24 hrs by CCK-8 assay (reference value: 49.9 to 52%). Particulars: read-out: Survival. The class given is functional.
The test system of data set [4] is PC-12. Kind of data set: Neuroprotective activity against NaN3-induced cell injury in rat PC12 cells assessed as cell survival rate at 5 uM measured after 24 hrs by CCK-8 assay (reference value: 49.9 to 52%). The format is functional. As to conditions: read-out: Survival.
In data set [5] the test system is PC-12. Kind of data set: Neuroprotective activity against NaN3-induced cell injury in rat PC12 cells assessed as cell survival rate at 40 uM measured after 24 hrs by CCK-8 assay (reference value: 49.9 to 52%). The format is functional. Particulars: read-out: Survival.
In data set [6] the test system is PC-12. Kind of data set: Neuroprotective activity against NaN3-induced cell injury in rat PC12 cells assessed as cell survival rate at 20 uM measured after 24 hrs by CCK-8 assay (reference value: 49.9 to 52%). The class given is functional. As to conditions: read-out: Survival.
The subject of data set [7] is PC-12. Kind of data set: Neuroprotective activity against NaN3-induced cell injury in rat PC12 cells assessed as cell survival rate at 20 uM measured after 24 hrs by CCK-8 assay (reference value: 50%). Particulars: read-out: Survival. The class given is functional.
For data set [8], the system named is PC-12. Kind of data set: Neuroprotective activity against NaN3-induced cell injury in rat PC12 cells assessed as cell survival rate at 40 uM measured after 24 hrs by CCK-8 assay (reference value: 50%). The format is functional. Particulars: read-out: Survival.
Data set [9] concerns PC-12. Kind of data set: Neuroprotective activity in rat PC12 cells assessed as reduction in NaN3-induced MDA release at 5 uM measured (reference value: 253 nmol/mL). The class given is functional.
Data set [10] deals with PC-12. Kind of data set: Neuroprotective activity in rat PC12 cells assessed as prevention of NaN3-induced apoptosis at 5 to 10 uM measured after 24 hrs by Hoechst staining based assay. The class given is functional, cell-based. Particulars: dose 5-10 µM. The essentials:
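PC12 cells plated at about 1 × 10⁵ per well and cultured overnight. Pretreated 1 h with 5, 10 or 20 μM compound, then NaN₃ for 24 h in glucose-free, serum-free RPMI 1640 after two washes in glucose-free EBSS pH 7.5. Cells fixed 30 min in methanol, stained with Hoechst 33258 for 10 min at 37 °C in the dark, and scored for nuclear morphology by fluorescence microscopy (ex 350/em 461 nm).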

Data set [11] has as its system PC-12. Kind of data set: Neuroprotective activity in rat PC12 cells assessed as reduction in NaN3-induced LDH release at 5 to 10 uM measured by LDH release assay (reference value: 411.84 to 416.67 U/L). The class given is functional. Particulars: dose 5-10 µM.
For data set [12], the system named is PC-12. Kind of data set: Neuroprotective activity against NaN3-induced cell injury in rat PC12 cells assessed as cell survival rate at 10 uM measured after 24 hrs by CCK-8 assay (reference value: 50%). The class given is functional. As to conditions: read-out: Survival.
In data set [13] the test system is PC-12. Kind of data set: Neuroprotective activity against NaN3-induced cell injury in rat PC12 cells assessed as cell survival rate at 5 uM measured after 24 hrs by CCK-8 assay (reference value: 50%). The class given is functional. As to conditions: read-out: Survival.
Data set [14] relates to PC-12. Kind of data set: Neuroprotective activity in rat PC12 cells assessed as prevention of NaN3-induced decrease in SOD release at 5 to 20 uM measured (reference value: 54 U/mg of protein). The class given is functional. As to conditions: dose 5-20 µM.
The target of data set [15] is L-type calcium channel alpha-1c/beta-2/alpha2delta-1 (Homo sapiens, UniProt P54289+Q08289+Q13936). Kind of data set: Inhibition of human alpha1c/beta2a/alpha2delta1 Cav1.2 expressed in HEK293 cells assessed as time course of inhibition of membrane potential measured after washout with external solution by manual patch clamp technique. The class given is cell-based. In a few lines: (§1)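 HEK-293 cells stably expressing hCav1.2 (α1C/β2a/α2δ1), induced with tetracycline 1 μg/mL for 24 h. Perforated whole-cell manual patch clamp (amphotericin B 250 μg/mL in pipette; Cs-methanesulfonate internal, pH 7.2) at 24 °C. Holding potential −90 mV, 1000 ms prepulse inactivating 20% of channels, then a 50 ms step to 0 mV, repeated every 15 s. I_Ca-L followed over time, then washout with external solution. Final ethanol/DMSO ≤1.00%.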

The test system of data set [16] is PC-12. Kind of data set: Neurotrophic activity in rat PC12 cells assessed as cell survival rate at 1 uM measured after 24 hrs by CCK-8 assay (reference value: 50%). Particulars: PC-12, 24 h.
Data set [17] deals with T1, Cav1.2 (L-type calcium channel alpha1c/beta2a/alpha2delta1) (Homo sapiens, UniProt P54289+Q08289+Q13936). Kind of data set: Inhibition of human alpha1c/beta2a/alpha2delta1 Cav1.2 expressed in HEK293 cells assessed as time course of inhibition of membrane potential measured after washout with external solution at 100 uM by manual patch clamp technique. The class given is cell-based. The essentials: as §1

For data set [18], the target named is T1, Cav1.2 (L-type calcium channel alpha1c/beta2a/alpha2delta1). Kind of data set: Inhibition of human alpha1c/beta2a/alpha2delta1 Cav1.2 expressed in HEK293 cells assessed as time course of inhibition of membrane potential measured after washout with external solution at 10 uM by manual patch clamp technique. The format is cell-based. In a few lines: as §1
In general terms: The patch-clamp technique gives a direct electrical read-out from membranes.

Data set [19] shares this target. Kind of data set: Inhibition of human alpha1c/beta2a/alpha2delta1 Cav1.2 expressed in HEK293 cells assessed as time course of inhibition of membrane potential measured after washout with external solution at 30 uM by manual patch clamp technique. The class given is cell-based. The essentials:
as §1

Data set [20] deals with PC-12. Kind of data set: Neuroprotective activity against NaN3-induced cell injury in rat PC-12 cells assessed as cell survival rate at 2 to 8 uM measured after 24 hrs by CCK-8 assay (reference value: 50%). The format is functional. As to conditions: dose 2-8 µM.
The target in data set [21] is L-type calcium channel alpha-1c/beta-2/alpha2delta-1 (Homo sapiens, UniProt P54289+Q13936+Q08289). Kind of data set: Irreversible inhibition of human alpha1c/beta2a/alpha2delta1 Cav1.2 expressed in HEK293 cells assessed as decrease in membrane potential measured after washout with external solution at 100 uM by manual patch clamp technique. As to conditions: hek293, 100 µM. The format is cell-based. The essentials:
as §1

For data set [22], the system named is PC-12. Kind of data set: Neuroprotective activity in rat PC12 cells assessed as reduction in NaN3-induced LDH release at 4 uM measured by LDH release assay (reference value: 411.84 to 416.67 U/L). The format is functional. In a few lines: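 PC12 injury model: glucose-free, serum-free RPMI 1640. Pretreatment 4 μM, 1 h before NaN3, then 24 h with NaN3. Cells disrupted by ultrasonication and centrifuged at 10 000 rpm for 10 min at 4 °C. Supernatant LDH measured with a commercial kit, in U/L. n = 3 independent experiments.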

T1 sequence (P54289 25-956 limits assumed): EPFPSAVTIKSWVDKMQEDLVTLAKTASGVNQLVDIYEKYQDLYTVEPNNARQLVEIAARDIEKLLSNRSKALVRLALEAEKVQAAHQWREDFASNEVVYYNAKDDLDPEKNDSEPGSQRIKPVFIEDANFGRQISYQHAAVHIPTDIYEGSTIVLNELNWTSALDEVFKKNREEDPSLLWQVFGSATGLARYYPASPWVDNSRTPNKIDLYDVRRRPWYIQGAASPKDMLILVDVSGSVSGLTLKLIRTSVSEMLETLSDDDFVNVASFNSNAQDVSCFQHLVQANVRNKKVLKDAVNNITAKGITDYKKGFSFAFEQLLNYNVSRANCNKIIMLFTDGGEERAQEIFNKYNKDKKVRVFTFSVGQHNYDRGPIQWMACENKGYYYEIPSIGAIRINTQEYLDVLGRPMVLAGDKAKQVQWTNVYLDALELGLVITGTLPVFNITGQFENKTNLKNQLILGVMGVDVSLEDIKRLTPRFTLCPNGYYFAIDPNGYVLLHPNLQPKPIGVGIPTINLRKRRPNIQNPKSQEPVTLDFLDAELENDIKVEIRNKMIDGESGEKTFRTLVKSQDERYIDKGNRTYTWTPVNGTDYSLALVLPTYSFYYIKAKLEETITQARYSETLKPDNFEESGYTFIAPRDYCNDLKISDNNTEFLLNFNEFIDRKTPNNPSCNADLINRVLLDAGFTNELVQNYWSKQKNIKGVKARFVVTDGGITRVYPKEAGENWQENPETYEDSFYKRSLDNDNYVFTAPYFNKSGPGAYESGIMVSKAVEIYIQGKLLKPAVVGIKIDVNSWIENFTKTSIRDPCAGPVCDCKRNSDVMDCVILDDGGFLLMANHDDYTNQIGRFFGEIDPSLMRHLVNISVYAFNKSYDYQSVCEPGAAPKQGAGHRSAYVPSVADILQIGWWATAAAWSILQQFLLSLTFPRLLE
T1 sequence (P54289 957-1103 limits assumed): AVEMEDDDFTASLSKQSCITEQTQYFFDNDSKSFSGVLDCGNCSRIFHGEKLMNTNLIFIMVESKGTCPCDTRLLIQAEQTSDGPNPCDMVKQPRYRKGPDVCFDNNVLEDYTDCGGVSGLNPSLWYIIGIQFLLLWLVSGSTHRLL
T1 sequence (Q08289 whole entry): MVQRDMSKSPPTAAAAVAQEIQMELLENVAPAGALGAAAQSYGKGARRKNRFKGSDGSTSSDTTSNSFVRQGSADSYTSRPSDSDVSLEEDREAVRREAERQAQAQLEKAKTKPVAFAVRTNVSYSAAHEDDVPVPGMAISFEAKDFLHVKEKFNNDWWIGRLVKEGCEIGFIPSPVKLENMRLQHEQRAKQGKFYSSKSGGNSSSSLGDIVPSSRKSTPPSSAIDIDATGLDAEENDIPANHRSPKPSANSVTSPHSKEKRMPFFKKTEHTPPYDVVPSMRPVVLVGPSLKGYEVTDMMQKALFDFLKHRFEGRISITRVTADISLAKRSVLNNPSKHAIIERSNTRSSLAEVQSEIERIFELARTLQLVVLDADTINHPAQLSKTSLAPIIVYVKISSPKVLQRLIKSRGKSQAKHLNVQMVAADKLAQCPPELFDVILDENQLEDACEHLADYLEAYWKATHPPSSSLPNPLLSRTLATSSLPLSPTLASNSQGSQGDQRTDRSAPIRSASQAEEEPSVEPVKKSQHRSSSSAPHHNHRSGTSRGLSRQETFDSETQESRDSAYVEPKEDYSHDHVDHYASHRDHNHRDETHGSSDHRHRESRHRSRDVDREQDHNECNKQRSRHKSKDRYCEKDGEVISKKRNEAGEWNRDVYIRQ
T1 sequence (Q13936 whole entry): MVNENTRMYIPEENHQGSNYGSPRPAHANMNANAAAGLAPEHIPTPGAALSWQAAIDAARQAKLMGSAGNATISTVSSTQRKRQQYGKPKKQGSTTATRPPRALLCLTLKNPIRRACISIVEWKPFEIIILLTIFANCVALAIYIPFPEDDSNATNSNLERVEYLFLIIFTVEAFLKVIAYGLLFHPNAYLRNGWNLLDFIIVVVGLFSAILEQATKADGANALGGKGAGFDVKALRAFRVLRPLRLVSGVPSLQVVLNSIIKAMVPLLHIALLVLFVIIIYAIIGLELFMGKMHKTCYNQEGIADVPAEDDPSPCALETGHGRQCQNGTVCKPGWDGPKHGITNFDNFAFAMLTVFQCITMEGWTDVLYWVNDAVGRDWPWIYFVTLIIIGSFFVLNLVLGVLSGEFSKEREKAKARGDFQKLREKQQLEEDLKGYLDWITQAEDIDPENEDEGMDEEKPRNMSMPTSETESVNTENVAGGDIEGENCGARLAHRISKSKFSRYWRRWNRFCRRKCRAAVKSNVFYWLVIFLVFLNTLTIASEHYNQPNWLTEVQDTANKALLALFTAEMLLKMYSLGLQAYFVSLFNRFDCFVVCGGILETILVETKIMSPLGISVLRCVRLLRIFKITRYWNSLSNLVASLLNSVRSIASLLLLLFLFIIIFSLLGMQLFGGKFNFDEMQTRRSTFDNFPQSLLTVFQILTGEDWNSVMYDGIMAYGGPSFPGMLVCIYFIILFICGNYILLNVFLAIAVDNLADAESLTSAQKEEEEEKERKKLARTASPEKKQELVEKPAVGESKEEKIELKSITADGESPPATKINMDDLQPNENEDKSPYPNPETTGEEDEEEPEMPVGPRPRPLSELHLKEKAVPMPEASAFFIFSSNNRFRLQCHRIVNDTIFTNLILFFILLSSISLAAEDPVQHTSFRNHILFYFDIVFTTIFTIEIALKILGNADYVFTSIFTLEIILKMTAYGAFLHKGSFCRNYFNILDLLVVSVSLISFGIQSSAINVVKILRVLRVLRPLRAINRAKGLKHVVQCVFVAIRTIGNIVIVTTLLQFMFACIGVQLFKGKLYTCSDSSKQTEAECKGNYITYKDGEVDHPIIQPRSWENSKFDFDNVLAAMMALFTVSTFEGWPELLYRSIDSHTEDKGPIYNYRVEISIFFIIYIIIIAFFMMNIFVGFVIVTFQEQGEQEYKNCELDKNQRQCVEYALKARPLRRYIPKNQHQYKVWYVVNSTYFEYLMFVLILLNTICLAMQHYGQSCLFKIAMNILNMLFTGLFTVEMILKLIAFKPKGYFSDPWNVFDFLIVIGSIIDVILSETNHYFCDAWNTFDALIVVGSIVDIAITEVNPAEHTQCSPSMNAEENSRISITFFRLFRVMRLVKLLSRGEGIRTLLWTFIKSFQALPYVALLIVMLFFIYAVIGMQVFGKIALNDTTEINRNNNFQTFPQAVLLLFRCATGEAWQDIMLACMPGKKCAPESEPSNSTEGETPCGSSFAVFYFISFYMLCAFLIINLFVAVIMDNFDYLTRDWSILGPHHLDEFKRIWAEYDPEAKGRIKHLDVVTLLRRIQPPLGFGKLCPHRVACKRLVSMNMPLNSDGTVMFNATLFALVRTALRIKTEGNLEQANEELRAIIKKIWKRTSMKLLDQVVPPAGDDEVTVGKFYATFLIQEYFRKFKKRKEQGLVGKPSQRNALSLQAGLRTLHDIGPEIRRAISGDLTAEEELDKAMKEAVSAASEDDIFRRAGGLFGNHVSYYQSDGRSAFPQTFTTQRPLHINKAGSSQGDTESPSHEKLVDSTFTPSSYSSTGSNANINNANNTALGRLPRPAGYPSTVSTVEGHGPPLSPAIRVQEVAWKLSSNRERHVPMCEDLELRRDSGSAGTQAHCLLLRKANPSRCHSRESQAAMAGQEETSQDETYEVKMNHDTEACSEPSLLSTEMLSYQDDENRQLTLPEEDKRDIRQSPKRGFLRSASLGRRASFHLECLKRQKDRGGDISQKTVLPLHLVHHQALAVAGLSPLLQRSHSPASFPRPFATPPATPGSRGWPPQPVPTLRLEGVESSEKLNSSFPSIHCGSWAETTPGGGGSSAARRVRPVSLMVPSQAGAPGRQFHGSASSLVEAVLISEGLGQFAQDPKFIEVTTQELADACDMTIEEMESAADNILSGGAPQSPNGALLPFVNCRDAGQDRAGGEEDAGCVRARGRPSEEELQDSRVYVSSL
L-type calcium channel alpha-1c/beta-2/alpha2delta-1 (Homo sapiens, UniProt P54289+Q08289+Q13936), sequence (P54289 25-956 limits assumed): as the sequence (P54289 25-956 limits assumed) above
L-type calcium channel alpha-1c/beta-2/alpha2delta-1 (Homo sapiens, UniProt P54289+Q08289+Q13936), sequence (P54289 957-1103 limits assumed): as the sequence (P54289 957-1103 limits assumed) above
L-type calcium channel alpha-1c/beta-2/alpha2delta-1 (Homo sapiens, UniProt P54289+Q08289+Q13936), sequence (Q08289 whole entry): as the sequence (Q08289 whole entry) above
L-type calcium channel alpha-1c/beta-2/alpha2delta-1 (Homo sapiens, UniProt P54289+Q08289+Q13936), sequence (Q13936 whole entry): as the sequence (Q13936 whole entry) above

As to `CCCCCCCCC[C@H](C#CC#C[C@H](O)c1ccccc1)OC(=O)c1ccccc1`, the viability at 80 µM in the data set with PC-12 [1] is 36.2%. Also, in the data set on PC-12 [2], the viability at 100 µM is 31.3%. In addition, the viability at 10 µM in the data set with PC-12 [3] came to 63.7%. Also, in the data set with PC-12 [4], the viability at 5 µM worked out at 65.6%. Further, the viability at 40 µM in the data set with PC-12 [5] was 51.7%. For the same molecule, the viability at 20 µM in the data set on PC-12 [6] worked out at 61.3%.
In the case of `COc1cccc([C@@H](O)C#CC#C[Si](C(C)C)(C(C)C)C(C)C)c1`, in the data set with PC-12 [7], the viability at 20 µM is 61%. Besides, the viability at 40 µM with PC-12 [8] worked out at 65%.
The matching figures for `CC(C)[Si](C#CC#C[C@@H](O)C1CCCC1)(C(C)C)C(C)C`: 66% and 65%.
Take `C#CC#C[C@H](O)c1ccccc1`: in the data set with PC-12 [1], the viability at 80 µM came to 47.5%. The viability at 100 µM in the data set with PC-12 [2] worked out at 43.5%. Further, the viability at 10 µM in the data set on PC-12 [3] is 52.4%. In addition, in the data set on PC-12 [4], the viability at 5 µM was found to be 47.8%. The viability at 40 µM with PC-12 [5] is 49.9%. Also, in the data set on PC-12 [6], the viability at 20 µM turned out to be 55%.
As for `CC(C)[Si](C#CC#C[C@H](O)c1cccc(F)c1)(C(C)C)C(C)C`, the Activity in the data set on PC-12 [9] worked out at 53 nmol/mL; in the data set with PC-12 [11], 132 U/L; with PC-12 [14], 124 U/mg. Also, the result in the data set on PC-12 [10] was Active. Further, the viability at 10 µM with PC-12 [12] turned out to be 76%. In addition, in the data set with PC-12 [13], the viability at 5 µM is 83%.
Usually IC50 stands for the concentration at which inhibition is half-maximal. A word on the inhibition: it is the share of the control response that was lost under treatment. For the molecule `CC(C)[Si](C#CC#C[C@H](O)c1ccccc1)(C(C)C)C(C)C`, the IC50 in data set [15] was determined as 41.3 µM. The figures for the Activity in the data set on PC-12 [9], in the data set with PC-12 [11] and in the data set on PC-12 [14] were 47 nmol/mL, 132 U/L and 124 U/mg, respectively. For the same molecule, the viability at 80 µM with PC-12 [1] worked out at 53%. In addition, the viability at 10 µM with PC-12 [12] worked out at 67%; with PC-12 [3] it was 66.6%. For the same molecule, the viability at 1 µM with PC-12 [16] is not above 96%. Moreover, in data set [17], the inhibition at 100 µM is 79.7%. Moreover, the viability at 5 µM in the data set with PC-12 [13] came out at 60%; with PC-12 [4], 60.1%. The viability at 100 µM with PC-12 [2] was 51.9%. In addition, the inhibition at 10 µM in data set [18] turned out to be 7.7%. The inhibition at 30 µM in data set [19] amounted to 38.6%. Besides, the viability at 40 µM with PC-12 [5] stood at 58.2%. In the data set on PC-12 [6], the viability at 20 µM was 58%.
`C=C[C@@H](O)C#CC#CC/C=C\CCCCCCC`: the IC50 in data set [15] turned out to be 41.3 µM. Besides, the Activity is 68 nmol/mL in the data set with PC-12 [9], “Active” in data set [21] and 211 U/L in the data set on PC-12 [22]. Moreover, in data set [17], the inhibition at 100 µM came out at 61.6%. The Survival in the data set with PC-12 [20] is recorded as 59%. The inhibition at 10 µM in [18] was determined as 7.9%. The inhibition at 30 µM in [19] is 28.1%.
In the case of `CCCCCCCCC[C@H](C#CC#C[Si](C(C)C)(C(C)C)C(C)C)OC(=O)c1ccccc1`, the viability at 80 µM in the data set on PC-12 [1] was 46.4%. The viability at 100 µM with PC-12 [2] came to 43.9%. Further, the viability at 10 µM in the data set with PC-12 [3] worked out at 47.9%. Also, the viability at 5 µM in the data set with PC-12 [4] was 50.4%. Moreover, the viability at 40 µM in the data set with PC-12 [5] turned out to be 46.4%. The viability at 20 µM in the data set with PC-12 [6] was 47.5%.
Turning to `CCCCCCCCC[C@@H](O)C#CC#C[Si](C(C)C)(C(C)C)C(C)C`, in the data set with PC-12 [1], the viability at 80 µM turned out to be 39.5%. For the same molecule, in the data set with PC-12 [2], the viability at 100 µM is 37.6%. Besides, in the data set with PC-12 [3], the viability at 10 µM worked out at 47.8%. In the data set with PC-12 [4], the viability at 5 µM worked out at 49.4%. The viability at 40 µM with PC-12 [5] worked out at 43.5%. Moreover, in the data set with PC-12 [6], the viability at 20 µM amounted to 46.2%.
